According to PMC2978023 (Journal of immunology (Baltimore, Md. : 1950), 2008):
Read-outs that look alike come from different tables or passages of the source. Ends that are not written are not given here. Peptide text beside a SMILES is read from it. * marks the point of attachment. Cbz = O=C(OCc1ccccc1)*

Columns and labels:
PMN = details: cited from earlier work; for effect on PMN apoptosis: ref [6]–[9]
αMβ2 on PMN = experiment: Soluble Alexa 488-labeled ligand binding to PMN, FACS; parameters: species or system human; details: clustering inhibitor, 1 h, 37 °C, mean ± SEM, n = 3
Procedure, shortened: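 Human PMNs were incubated for 1 h at 37°C in HBSS/Ca²⁺/Mg²⁺ with soluble Alexa 488-labelled Plg or Fg, with or without clustering inhibitors. After two buffer washes, bound ligand was read by FACS; mean ± SEM, n = 3.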

αMβ2 = αMβ2 clustering on PMNs, fluorescence microscopy; format: cell-based, human; details: 4 h, 37 °C; for effect on Plg-dependent αMβ2 clustering: Plg 1 μM + inhibitor, MβCD 5 mM, peptide 18 0.5 μM, H7 300 μM, BDM 20 mM, cytochalasin D 10 μM, calpain inhibitor III 10 μM; for αMβ2 macroclusters on PMN surface: proteins 1 μM, peptides 100 μM, anti-αM OKMI staining, four donors
Procedure, shortened: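 Human PMNs were exposed to ligands (proteins 1 μM, peptides 100 μM) for 4 h at 37°C, or to 1 μM Plg together with clustering inhibitors at the final concentrations used in apoptosis assays. Cells were fixed in 4% paraformaldehyde and stained with anti-αM mAb OKMI plus Alexa 488 goat anti-mouse IgG. They were cytospun, mounted and imaged by fluorescence microscopy (×40/0.7 NA); PMNs came from four donors.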

human PMNs = details: for PMN early/late apoptosis (% annexin V+ cells), inhibitor + Fg: clustering inhibitor + Fg 1 μM; for PMN early/late apoptosis (% annexin V+ cells), inhibitor + Fg / PMN early/late apoptosis (% annexin V+ cells), inhibitor + P1 / PMN early/late apoptosis (% annexin V+ cells), inhibitor + P2-C / PMN early/late apoptosis (% annexin V+ cells), inhibitor + Plg: mean ± SEM, n = 5; for PMN early/late apoptosis (% annexin V+ cells), inhibitor + P1: clustering inhibitor + P1 100 μM; for PMN early/late apoptosis (% annexin V+ cells), inhibitor + P2-C: clustering inhibitor + P2-C 100 μM; for PMN early/late apoptosis (% annexin V+ cells), inhibitor + Plg: clustering inhibitor + Plg 1 μM
[1] = molecular target: recombinant purified integrin αMβ2 (Homo sapiens, UniProt P05107+P11215); experiment: Solid-phase binding to purified αMβ2; details: data not shown; test format not stated
Procedure, shortened: (§1)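 Purified recombinant αMβ2, αM or β2 (from HEK293 lines) was coated overnight at 4°C in TBS with 10 mM n-octyl-β-D-glucopyranoside and postcoated with 0.5% PVP for 1 h at 37°C. Biotinylated Plg or Ang(1–4) (0–10 μM) was bound for 2 h at 37°C in the same buffer plus 1 mM CaCl₂/MgCl₂. Binding was detected with alkaline phosphatase–avidin and pNPP at A405. Kd came from a one-site binding fit.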

caspase-8 [2] = experiment: Caspase-8 cleavage in K562 cell lysates, Western blot; format: cell-based, human; details: K562 αMβ2 transfectants, 24 h, 37 °C; proteins 1 μM, peptides 100 μM
αM subunit on K562 cells = experiment: Soluble ligand binding to K562 cells expressing αM, FACS; parameters: species or system human; details: 40 min, 37 °C
Procedure, shortened: (§2)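 Transiently transfected K562 cells were incubated with soluble Alexa 488-labelled Plg or Ang(1–4) for 40 min at 37°C in HBSS containing 1 mM CaCl₂ and 1 mM MgCl₂. Cells were washed twice and bound ligand was quantified by FACS; three independent experiments. For inhibition, cells were pretreated for 20 min at 37°C with function-blocking anti-αM or anti-β2 mAbs (20 μg/ml) or NIF (20 nM).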

[3] = test system: mock-transfected K562 cells; experiment: Apoptosis of mock-transfected K562 cells, annexin V, FACS; format: cell-based, human; details: 16 h, 37 °C; proteins 1 μM, peptides 100 μM; no ligand 81 ± 8; mean ± SEM, n = 5
ERK1/2 [4] = experiment: ERK1/2 phosphorylation in transfected K562 cells, Western blot; format: cell-based, human; details: 37 °C; for ERK1/2 activation, αM cells: K562 expressing αM, 30 min; for ERK1/2 activation, αMβ2 cells: K562 expressing αMβ2, 30 min; for ERK1/2 phosphorylation, mock and β2 cells: K562 mock or expressing β2, 30 min
Procedure, shortened: (§3)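 Transiently transfected K562 cells (αM, β2, αMβ2 or mock) were exposed to ligands for 30 min at 37°C and lysed in ice-cold buffer. Equal protein was run on SDS-PAGE and blotted with the PathScan Multiplex Western Cocktail I, then reprobed for total ERK1/2; blots shown are representative of three experiments.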

[5] = molecular target: recombinant purified β2 subunit (Homo sapiens, UniProt P05107); experiment: Solid-phase binding to purified β2 subunit; details: for recognition by individual integrin subunits (in words): solid-phase binding, αM versus β2
Procedure, shortened: as §1

Akt [6] = experiment: Akt phosphorylation in transfected K562 cells, Western blot; format: cell-based, human; details: 37 °C; for Akt phosphorylation, αM, β2 and mock cells: K562 expressing αM or β2, or mock-transfected, 30 min; for Akt phosphorylation, αMβ2 cells: K562 expressing αMβ2, 30 min
Procedure, shortened: as §3

Bax [7] = experiment: Bax cleavage in PMN lysates, Western blot; format: cell-based, human; details: PMN lysate, 16 h; proteins 1 μM, peptides 100 μM; six donors
Akt [8] = experiment: Akt phosphorylation in PMNs, Western blot; format: cell-based, human; details: PMN stimulated with 1 nM PMA, 30 min, 37 °C; proteins 1 μM, peptides 100 μM
Procedure, shortened: (§4)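 Human PMNs stimulated with 1 nM PMA were incubated with ligands for 30 min at 37°C in HBSS with 1 mM CaCl₂, 1 mM MgCl₂, 0.1% BSA, pH 7.4. Cells were lysed in ice-cold Tris/EDTA/detergent buffer with phosphatase and protease inhibitors. Equal protein was immunoblotted for phospho- and total Akt or ERK1/2, with actin. Inhibition arm: 20 min pretreatment at 37°C with 10 μM Akt inhibitor, 50 μM PD98059, 50 nM NIF, or F(ab′)₂ anti-αM or anti-MHC-1 (20 μg/ml), then 1 μM Plg.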

caspase-3 [9] = experiment: Caspase-3 cleavage in K562 cell lysates, Western blot; format: cell-based, human; details: K562 αMβ2 transfectants, 24 h, 37 °C; proteins 1 μM, peptides 100 μM
caspase-8 [10] = experiment: Caspase-8 cleavage in PMN lysates, Western blot; format: cell-based, human; details: PMN lysate, 16 h; proteins 1 μM, peptides 100 μM; six donors
caspase-3 [11] = experiment: Caspase-3 cleavage in PMN lysates, Western blot; format: cell-based, human; details: PMN lysate, 16 h; proteins 1 μM, peptides 100 μM; six donors
β2 subunit on K562 cells = experiment: Soluble ligand binding to K562 cells expressing β2, FACS; parameters: species or system human; details: 40 min, 37 °C
Procedure, shortened: as §2

Bax [12] = experiment: Bax cleavage in K562 cell lysates, Western blot; format: cell-based, human; details: K562 αMβ2 transfectants, 24 h, 37 °C; proteins 1 μM, peptides 100 μM
αMβ2 on K562 cells = experiment: Soluble ligand binding to K562 cells expressing αMβ2, FACS; parameters: species or system human; details: 40 min, 37 °C
Procedure, shortened: as §2

ERK1/2 [13] = experiment: ERK1/2 phosphorylation in PMNs, Western blot; format: cell-based, human; details: PMN stimulated with 1 nM PMA, 30 min, 37 °C; proteins 1 μM, peptides 100 μM
Procedure, shortened: as §4

Sequence of recombinant purified β2 subunit (P05107 23-769): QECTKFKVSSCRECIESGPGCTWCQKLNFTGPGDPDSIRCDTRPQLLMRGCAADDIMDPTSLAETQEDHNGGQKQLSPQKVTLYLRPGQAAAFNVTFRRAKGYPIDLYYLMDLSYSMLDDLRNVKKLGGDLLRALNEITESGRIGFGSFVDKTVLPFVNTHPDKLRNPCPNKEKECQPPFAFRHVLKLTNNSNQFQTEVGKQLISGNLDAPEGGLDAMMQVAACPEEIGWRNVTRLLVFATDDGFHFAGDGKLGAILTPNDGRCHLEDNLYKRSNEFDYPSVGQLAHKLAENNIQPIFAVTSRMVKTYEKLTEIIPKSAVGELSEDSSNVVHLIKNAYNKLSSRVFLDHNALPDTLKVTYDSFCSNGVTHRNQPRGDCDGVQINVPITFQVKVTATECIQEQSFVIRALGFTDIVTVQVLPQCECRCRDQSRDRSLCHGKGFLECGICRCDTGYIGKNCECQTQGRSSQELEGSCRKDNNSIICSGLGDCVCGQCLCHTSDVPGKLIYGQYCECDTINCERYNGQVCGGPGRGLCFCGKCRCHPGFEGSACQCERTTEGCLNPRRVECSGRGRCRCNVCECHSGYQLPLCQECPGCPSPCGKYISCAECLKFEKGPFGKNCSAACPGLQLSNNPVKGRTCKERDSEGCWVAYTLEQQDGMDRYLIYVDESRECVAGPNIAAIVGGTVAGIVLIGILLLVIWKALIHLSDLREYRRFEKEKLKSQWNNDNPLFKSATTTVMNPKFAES
Sequence of recombinant purified integrin αMβ2 (P05107 23-769, other chains not shown): as the sequence (P05107 23-769) above

## IL-8: agent that promotes PMN responsiveness
PMN
  effect on PMN apoptosis: delay PMN apoptosis

## CC(C)[C@H](NC(=O)OCc1ccccc1)C(=O)N[C@H](C=O)Cc1ccccc1 [Calpain inhibitor III] (Cbz-Val-Phe-aldehyde)
αMβ2 on PMN
  ligand binding, inhibitor, no ligand (background): 3.4 ± 0.4 MFI
αMβ2
  effect on Plg-dependent αMβ2 clustering: blocked or significantly reduced
Human PMNs; 16 h, 37 °C
  PMN early/late apoptosis (% annexin V+ cells), inhibitor + Fg: 88.9 ± 23%
  PMN early/late apoptosis (% annexin V+ cells), inhibitor + P1: 94.5 ± 22%
  PMN early/late apoptosis (% annexin V+ cells), inhibitor + P2-C: 74.7 ± 19%
  PMN early/late apoptosis (% annexin V+ cells), inhibitor + Plg: 97.1 ± 22%

## CC(=O)C(C)=NO [BDM, 2,3-butanedione 2-monoxime]
αMβ2 on PMN
  ligand binding, inhibitor, no ligand (background): 2.90 ± 0.5 MFI
αMβ2
  effect on Plg-dependent αMβ2 clustering: blocked or significantly reduced
Human PMNs; 16 h, 37 °C
  PMN early/late apoptosis (% annexin V+ cells), inhibitor + Fg: 98.7 ± 24%
  PMN early/late apoptosis (% annexin V+ cells), inhibitor + P1: 85.4 ± 20%
  PMN early/late apoptosis (% annexin V+ cells), inhibitor + P2-C: 97.8 ± 22%
  PMN early/late apoptosis (% annexin V+ cells), inhibitor + Plg: 99.2 ± 24%

## NCCCCCC(=O)O [ε-aminocaproic acid]
Human PMNs
  effect on Plg-dependent PMN survival (in words): reduced

## Ang([1]–[3]): angiostatin fragment which lacks kringle 4; Calbiochem
[1]
  recognition by αMβ2: is recognized by this integrin

## COc1cccc(-c2cc(=O)c3ccccc3o2)c1N [PD 98059]
Human PMNs; PMN with Plg, 16 h, 37 °C
  effect on Plg-dependent PMN survival (in words): reduced Plg-dependent PMN survival, but to a lesser extent than the Akt inhibitor

## angiostatin [Ang(1–4)]
caspase-8 [2]
  caspase-8 cleavage product, αMβ2 cells: present
αM subunit on K562 cells
  soluble ligand binding, αM cells (in words): bound both ligands
[3]
  K562 early/late apoptosis (% annexin V+ cells), mock: 78 ± 8%
ERK1/2 [4]
  ERK1/2 activation, αM cells: poorly induced
  ERK1/2 activation, αMβ2 cells: poorly induced
  ERK1/2 phosphorylation, mock and β2 cells: poorly induced
[5]
  recognition by individual integrin subunits (in words): recognized only by the αM and not by the β2 subunit
Akt [6]
  Akt phosphorylation, αM, β2 and mock cells: failed to induce Akt activation
  Akt phosphorylation, αMβ2 cells: failed to induce Akt activation
Bax [7]
  22-kDa Bax fragment: detected
Akt [8]
  Akt phosphorylation: negligible
caspase-3 [9]
  caspase-3 cleavage product, αMβ2 cells: present
caspase-8 [10]
  caspase-8 fragment: detected
caspase-3 [11]
  18-kDa caspase-3 fragment: detected
β2 subunit on K562 cells
  soluble ligand binding, β2 cells (in words): failed to bind soluble Ang([1]– [4])
αMβ2
  αMβ2 macroclusters on PMN surface: did not support αMβ2 clustering
Bax [12]
  Bax cleavage product, αMβ2 cells: present
αMβ2 on K562 cells
  soluble ligand binding, αMβ2 cells (in words): bound both ligands

## TNF-α
PMN
  effect on PMN death: promote PMN death

## KIIPFNRLTIG [P2-C]
[5]
  Kd: 50 nM
Human PMNs; 16 h, 100 μM
  PMN early/late apoptosis (% annexin V+ cells), no inhibitor: 20.1 ± 4%

## CC1CNCCN1S(=O)(=O)c1cccc2cnccc12.Cl.Cl (stereo not drawn) [H7, 1-(5-isoquinolinylsulfonyl)-2-methylpiperazine dihydrochloride]
αMβ2 on PMN
  ligand binding, inhibitor, no ligand (background): 3.2 ± 0.6 MFI
αMβ2
  effect on Plg-dependent αMβ2 clustering: blocked or significantly reduced
Human PMNs; 16 h, 37 °C
  PMN early/late apoptosis (% annexin V+ cells), inhibitor + Fg: 62.3 ± 16%
  PMN early/late apoptosis (% annexin V+ cells), inhibitor + P1: 60.1 ± 14%
  PMN early/late apoptosis (% annexin V+ cells), inhibitor + P2-C: 78.6 ± 17%
  PMN early/late apoptosis (% annexin V+ cells), inhibitor + Plg: 79.2 ± 18%

## C=C1[C@@H](C)[C@H]2[C@H](Cc3ccccc3)NC(=O)[C@]23[C@H](OC(C)=O)/C=C/[C@@](C)(O)C(=O)[C@@H](C)C/C=C/[C@H]3[C@@H]1O [Cytochalasin D, cytochalasin D]
αMβ2 on PMN
  ligand binding, inhibitor, no ligand (background): 2.3 ± 0.3 MFI
αMβ2
  effect on Plg-dependent αMβ2 clustering: blocked or significantly reduced
Human PMNs; 16 h, 37 °C
  PMN early/late apoptosis (% annexin V+ cells), inhibitor + Fg: 55.5 ± 18%
  PMN early/late apoptosis (% annexin V+ cells), inhibitor + P1: 66.07 ± 15%
  PMN early/late apoptosis (% annexin V+ cells), inhibitor + P2-C: 77.4 ± 16%
  PMN early/late apoptosis (% annexin V+ cells), inhibitor + Plg: 66.6 ± 15%

## GM-CSF: agent that promotes PMN responsiveness
PMN
  effect on PMN apoptosis: delay PMN apoptosis

## methyl-β-cyclodextrin [MβCD]
αMβ2 on PMN
  ligand binding, inhibitor, no ligand (background): 3.09 ± 0.4 MFI
Human PMNs; 16 h, 37 °C
  PMN early/late apoptosis (% annexin V+ cells), inhibitor + Fg: 59.3 ± 15%
  PMN early/late apoptosis (% annexin V+ cells), inhibitor + P1: 66.3 ± 18%
  PMN early/late apoptosis (% annexin V+ cells), inhibitor + P2-C: 75.6 ± 17%
  PMN early/late apoptosis (% annexin V+ cells), inhibitor + Plg: 75.0 ± 13%

## fibrinogen [Fg]
ERK1/2 [13]
  ERK1/2 activation: induced ERK1/2 activation
caspase-8 [2]
  caspase-8 cleavage product, αMβ2 cells: not detected
αM subunit on K562 cells
  soluble ligand binding, αM cells (in words): bound soluble Fg
[3]
  K562 early/late apoptosis (% annexin V+ cells), mock: 72 ± 13%
ERK1/2 [4]
  ERK1/2 activation, αM cells: strongly induced
  ERK1/2 activation, αMβ2 cells: strongly induced
  ERK1/2 phosphorylation, mock and β2 cells: poorly induced
[5]
  recognition by individual integrin subunits (in words): engage both integrin subunits
Akt [6]
  Akt phosphorylation, αM, β2 and mock cells: not in K562 cells expressing the individual αM or β2 subunits (Fig. 6A) or mock-transfected cells
  Akt phosphorylation, αMβ2 cells: robust Akt phosphorylation
Bax [7]
  22-kDa Bax fragment: absent
Akt [8]
  Akt phosphorylation: robust Akt phosphorylation
caspase-3 [9]
  caspase-3 cleavage product, αMβ2 cells: not detected
caspase-8 [10]
  caspase-8 fragment: absent
caspase-3 [11]
  18-kDa caspase-3 fragment: absent
β2 subunit on K562 cells
  soluble ligand binding, β2 cells (in words): bound soluble Fg
PMN
  effect on PMN apoptosis: delay PMN apoptosis
αMβ2
  αMβ2 macroclusters on PMN surface: detected
Bax [12]
  Bax cleavage product, αMβ2 cells: not detected
αMβ2 on K562 cells
  soluble ligand binding, αMβ2 cells (in words): bound soluble Fg
